ChEMBL document CHEMBL3085664, “Structure-activity relationship of imidazopyridinium analogues as antagonists of neuropeptide s receptor” (J Med Chem, 2013)

Columns and labels:
Neuropeptide S receptor [1] = biological target: T1, Neuropeptide S receptor (Homo sapiens, UniProt Q6W5P4); assay: Displacement of [125I]Tyr10-NPS from human neuropeptide S receptor expressed in CHO cells after 1.5 hrs by liquid scintillation counting; type: cell-based
T1 sequence (Q6W5P4 whole entry): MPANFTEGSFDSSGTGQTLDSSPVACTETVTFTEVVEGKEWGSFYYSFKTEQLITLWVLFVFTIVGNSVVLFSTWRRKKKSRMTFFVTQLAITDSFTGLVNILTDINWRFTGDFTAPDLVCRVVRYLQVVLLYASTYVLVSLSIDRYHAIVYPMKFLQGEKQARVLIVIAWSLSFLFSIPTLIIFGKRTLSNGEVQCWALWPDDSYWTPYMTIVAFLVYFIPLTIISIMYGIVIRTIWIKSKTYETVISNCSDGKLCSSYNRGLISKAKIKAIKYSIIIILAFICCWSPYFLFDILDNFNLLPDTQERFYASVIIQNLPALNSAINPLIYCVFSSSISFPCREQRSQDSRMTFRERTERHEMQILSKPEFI
Method in brief: (§1)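 Whole CHO cells stably expressing human NPSR at 90–95% confluency in 24-well plates. Cells were incubated with 0.15 nM [125I]Y10-NPS plus increasing compound or unlabeled NPS in DMEM/0.1% BSA, 20°C, 1.5 hr. Nonspecific binding was defined with 1 µM unlabeled human NPS. Cells were washed, lysed in 1 N NaOH and counted by liquid scintillation. IC50 from one experiment in duplicate.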

Neuropeptide S receptor [2] = biological target: T1, Neuropeptide S receptor; assay: Antagonist activity at neuropeptide S receptor (unknown origin) expressed in CHO cells assessed as inhibition of NPS-induced ERK activation after 20 mins by HTRF assay; type: cell-based
[3] = Metabolic stability in mouse liver microsomes assessed as compound remaining after 30 mins in presence NADPH; type: ADME, Microsome; conditions: read-out: Stability
Method in brief: (§2)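 Compound was incubated with mouse liver microsomes, and percent parent remaining was determined at 15, 30 and 60 min. Values are means from a single experiment run in duplicate.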

[4] = Metabolic stability in mouse liver microsomes assessed as compound remaining after 30 mins in absence NADPH; type: ADME, Microsome; conditions: read-out: Stability; method in brief: as §2
[5] = Drug level in mouse brain after 2 hrs; type: ADME, tissue-based; conditions: read-out: Drug uptake
Neuropeptide S receptor [6] = biological target: T1, Neuropeptide S receptor; assay: Displacement of [125I]Tyr10-NPS from neuropeptide S receptor (unknown origin); method in brief: as §1
[7] = Metabolic stability in mouse liver microsomes assessed as compound remaining after 15 mins in absence NADPH; type: ADME, Microsome; conditions: read-out: Stability; method in brief: as §2
[8] = Drug level in mouse brain after 15 mins; type: ADME, tissue-based; conditions: read-out: Drug uptake
Neuropeptide S receptor [9] = biological target: T1, Neuropeptide S receptor; assay: Antagonist activity at neuropeptide S receptor (unknown origin) assessed as intracellular calcium level by cell based assay; type: functional
Method in brief: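 CHO cells stably expressing NPSR were seeded at 2000 cells/well and incubated overnight at 37 °C, 5% CO2. They were loaded with no-wash calcium dye for 1 h, then preincubated with compound in DMSO for 10 min. Stimulation used NPS at EC80 in PBS/0.1% BSA/0.05% Tween-20 with 500 µM Ro 20-1724. Kinetic fluorescence was read at 1 Hz: 6 s baseline, then 4 min. IC50 is the mean ± SD of two independent experiments, each in duplicate.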

[10] = Metabolic stability in mouse liver microsomes assessed as compound remaining after 60 mins in presence NADPH; type: ADME, Microsome; conditions: read-out: Stability; method in brief: as §2
Neuropeptide S receptor [11] = biological target: T1, Neuropeptide S receptor; assay: Antagonist activity at neuropeptide S receptor (unknown origin) expressed in CHO cells assessed as cAMP level after 30 mins by […] assay; type: functional, cell-based; conditions: read-out: IC50
Method in brief: (§3)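 CHO cells stably expressing NPSR, 1800 cells/well in 1536-well format, seeded overnight at 37°C in medium without Geneticin. Stimulation buffer (PBS, 0.1% BSA, 0.05% Tween-20, 500µM Ro 20-1724, EC80 NPS) was added for 30 min at 37°C. cAMP was read by HTRF (d2-cAMP/cryptate anti-cAMP in lysis buffer, 30 min). IC50 is the mean with SD of two independent experiments, each run in duplicate.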

[12] = Metabolic stability in mouse liver microsomes assessed as compound remaining after 60 mins in absence NADPH; type: ADME, Microsome; conditions: read-out: Stability; method in brief: as §2
Neuropeptide S receptor [13] = biological target: T1, Neuropeptide S receptor; assay: Antagonist activity at neuropeptide S receptor (unknown origin) expressed in CHO cells assessed as inhibition of NPS-induced calcium mobilization after 10 mins by fluorescence assay; type: functional, cell-based; conditions: read-out: IC50
Method in brief: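 CHO-NPSR cells, 2000/well in 1536-well plates, incubated overnight, then loaded with no-wash calcium dye for 1 h at 37°C. Compound in DMSO was added for 10 min. Baseline fluorescence was recorded 6 s at 1 Hz, then EC80 NPS in stimulation buffer was added and recording continued 4 min at 1 Hz on a kinetic reader. IC50 is the mean with SD of two independent experiments in duplicate.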

[14] = Metabolic stability in mouse liver microsomes assessed as compound remaining after 15 mins in presence NADPH; type: ADME, Microsome; conditions: read-out: Stability; method in brief: as §2
Neuropeptide S receptor [15] = biological target: T1, Neuropeptide S receptor; assay: Antagonist activity at neuropeptide S receptor (unknown origin) assessed as cAMP level by cell based assay; type: functional; method in brief: as §3
Mus musculus = assay: Inhibition of NPS-induced hyperlocomotion in mouse at 50 mg/kg, ip after 90 mins; type: functional; conditions: 1.5 h, route intraperitoneal

Compound: O=C(NCc1ccc(F)cc1)N1CCN2C(=O)OC(c3ccccc3)(c3ccccc3)C2C1 (stereo unspecified)
- IC50 (Neuropeptide S receptor [1]): 0.025 µM
- IC50 (Neuropeptide S receptor [2]): 0.014 µM
- remaining at 0.5 h [3]: 9%
- remaining at 0.5 h [4]: 96%
- concentration at 2 h [5]: 2 µM
- IC50 (Neuropeptide S receptor [6]): 0.048 µM
- remaining at 0.25 h [7]: 105%
- concentration at 0.25 h [8]: 6 µM
- IC50 (Neuropeptide S receptor [9]): 0.028 µM
- remaining at 1 h [10]: 2%
- IC50 (Neuropeptide S receptor [11]): 0.0053 µM
- remaining at 1 h [12]: 101%
- IC50 (Neuropeptide S receptor [13]): 0.42 µM
- remaining at 0.25 h [14]: 29%
- IC50 (Neuropeptide S receptor [15]): 0.42 µM
- inhibition in vivo at 50 mg/kg (Mus musculus): 50%
